Assay results from PMC4708961 (Drug Design, Development and Therapy, 2016).

Key:
ACE = molecular target: T1, ACE (Oryctolagus cuniculus, UniProt P12822); assay: In vitro ACE inhibition assay; type: biochemical; conditions: IC50, ACE from rabbit lung acetone powder; substrate HHL
T1 sequence (P12822 34-1310): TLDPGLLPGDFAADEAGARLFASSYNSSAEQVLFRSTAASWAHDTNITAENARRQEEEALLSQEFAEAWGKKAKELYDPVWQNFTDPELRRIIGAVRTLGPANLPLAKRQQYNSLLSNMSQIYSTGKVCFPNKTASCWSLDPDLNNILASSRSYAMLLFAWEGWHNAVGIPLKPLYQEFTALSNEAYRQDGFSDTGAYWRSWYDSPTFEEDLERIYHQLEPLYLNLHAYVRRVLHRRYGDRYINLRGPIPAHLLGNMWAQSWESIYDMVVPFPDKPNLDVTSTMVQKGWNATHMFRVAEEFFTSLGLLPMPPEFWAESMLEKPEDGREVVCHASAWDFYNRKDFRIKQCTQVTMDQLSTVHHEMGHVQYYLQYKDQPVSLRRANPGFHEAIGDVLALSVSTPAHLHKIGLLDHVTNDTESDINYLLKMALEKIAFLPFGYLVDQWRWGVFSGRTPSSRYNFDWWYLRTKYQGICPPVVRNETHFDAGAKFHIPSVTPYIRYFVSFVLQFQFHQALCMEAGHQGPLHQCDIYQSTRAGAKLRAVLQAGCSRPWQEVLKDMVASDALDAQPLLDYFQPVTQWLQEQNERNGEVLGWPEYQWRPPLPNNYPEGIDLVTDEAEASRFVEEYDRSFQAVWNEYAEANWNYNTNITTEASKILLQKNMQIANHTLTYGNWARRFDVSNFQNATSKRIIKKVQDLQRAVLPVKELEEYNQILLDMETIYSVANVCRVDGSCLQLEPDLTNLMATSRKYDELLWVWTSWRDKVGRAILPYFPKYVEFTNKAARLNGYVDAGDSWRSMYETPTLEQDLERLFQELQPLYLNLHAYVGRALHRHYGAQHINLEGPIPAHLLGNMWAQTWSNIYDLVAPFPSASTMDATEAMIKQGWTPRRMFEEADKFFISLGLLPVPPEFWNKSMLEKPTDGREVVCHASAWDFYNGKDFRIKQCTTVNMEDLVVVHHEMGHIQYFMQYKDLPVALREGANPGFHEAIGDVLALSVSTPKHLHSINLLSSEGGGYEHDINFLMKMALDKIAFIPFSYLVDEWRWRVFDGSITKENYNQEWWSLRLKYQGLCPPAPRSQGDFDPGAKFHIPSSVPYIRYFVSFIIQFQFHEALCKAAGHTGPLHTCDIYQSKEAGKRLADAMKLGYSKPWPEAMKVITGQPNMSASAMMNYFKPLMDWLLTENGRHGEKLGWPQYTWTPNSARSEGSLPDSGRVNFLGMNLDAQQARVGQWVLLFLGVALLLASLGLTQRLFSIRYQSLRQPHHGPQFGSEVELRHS

NO donor activity = conditions: 100 μmol, phosphate buffer pH 7.4, 5 mM L-cysteine, 3 hours at 37°C
Summary of the method: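 Test compound in DMSO (100 μmol) was added to 50 mM phosphate buffer pH 7.4 with 5 mM L-cysteine hydrochloride and held 3 h at 37°C. Griess reagent was then added, and absorbance at 550 nm was read after 20 min against a 5–50 μM sodium nitrite calibration curve. Release was expressed as mol nitrite detected per mol test compound ×100.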

[1] = experimental rats; cited from earlier work
isolated rat hearts = assay: Vasodilator activity on isolated rat hearts; conditions: 10 μg test compound
[2] = Bioavailability study after oral administration in mice; type: in vivo
Summary of the method: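 Swiss Webster mice aged 20–25 weeks, in control and test groups (n=5), were dosed orally by dosing needle at 3 mg per 30 g body weight; a comparator group received 2 g/kg orally. Plasma was precipitated with 40% methanol and spun at 14,000 rpm for 10 min. The supernatant was run on RP-Amide HPLC (50 mmol/L NaH2PO4 pH 4.3 to 70% acetonitrile gradient, 0.7 mL/min) with electrochemical detection.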

[3] = isolated rat heart, BaCl2-induced reduction
[4] = mice, 3 mg per 30 g body weight

| SMILES | IC50 (ACE) [µM] | other results |
| --- | --- | --- |
| CCN1C/C(=C\c2ccc(O)c(O)c2)C(=O)/C(=C/c2ccc(O)c(O)c2)C1 [Compound 4e, (3E,5E)-3,5-bis(3,4-dihydroxybenzylidene)-1-ethylpiperidin-4-one] | 32.2 |  |
| COc1cc(/C=C/C(=O)CC(=O)/C=C/c2ccc(O)c(OC)c2)ccc1O [curcumin] |  | NO donor activity (percentage of NO2) (NO donor activity): did not result in any significant changes; oral bioavailability [1]: very poor; heart rate (isolated rat hearts): did not result in any significant changes; cardiac output (isolated rat hearts; [3]): did not result in any significant changes; stroke volume (isolated rat hearts; [3]): did not result in any significant changes; time until first observed in the blood ([2]; curcumin 2 g/kg): ~80 min |
| CCCCCN1C/C(=C\c2ccccc2)C(=O)/C(=C/c2ccccc2)C1 [Compound 4d, (3E,5E)-3,5-dibenzylidene-1-pentylpiperidin-4-one] | 78.5 |  |
| CCN1C/C(=C\c2cc(OC)c(OC)c(OC)c2)C(=O)/C(=C/c2cc(OC)c(OC)c(OC)c2)C1 [Compound 4i, (3E,5E)-1-ethyl-3,5-bis(3,4,5-trimethoxybenzylidene) piperidin-4-one] | 3.21 |  |
| CCCCN1C/C(=C\c2ccc(O)c(O)c2)C(=O)/C(=C/c2ccc(O)c(O)c2)C1 [Compound 4g, (3E,5E)-1-butyl-3,5-bis(3,4-dihydroxybenzylidene) piperidin-4-one] | 41.3 |  |
| CCCCCN1C/C(=C\c2ccc(O)c(O)c2)C(=O)/C(=C/c2ccc(O)c(O)c2)C1 [Compound 4h, (3E,5E)-3,5-bis(3,4-dihydroxybenzylidene)-1-pentylpiperidin-4-one] | 48.6 |  |
| CCCCN1C/C(=C\c2ccccc2)C(=O)/C(=C/c2ccccc2)C1 [Compound 4c, (3E,5E)-3,5-dibenzylidene-1-butylpiperidin-4-one] | 64.4 |  |
| CCN1C/C(=C\c2ccccc2)C(=O)/C(=C/c2ccccc2)C1 [Compound 4a, (3E,5E)-3,5-dibenzylidene-1-ethylpiperidin-4-one] | 50.9 |  |
| CCCN1C/C(=C\c2ccccc2)C(=O)/C(=C/c2ccccc2)C1 [Compound 4b, (3E,5E)-3,5-dibenzylidene-1-propylpiperidin-4-one] | 51.1 |  |
| CCCN1C/C(=C\c2ccc(O)c(O)c2)C(=O)/C(=C/c2ccc(O)c(O)c2)C1 [Compound 4f, (3E,5E)-3,5-bis(3,4-dihydroxybenzylidene)-1-propylpiperidin-4-one] | 20.1 |  |

The next lines start with results.

| IC50 (ACE) [µM] | SMILES | other results |
| --- | --- | --- |
| 90.2 | CCCN1C/C(=C\c2ccc([N+](=O)[O-])cc2)C(=O)/C(=C/c2ccc([N+](=O)[O-])cc2)C1 [Compound 4n, (3E,5E)-3,5-bis(4-nitrobenzylidene)-1-propylpiperidin-4-one] |  |
| 4.45 | CCCCN1C/C(=C\c2cc(OC)c(OC)c(OC)c2)C(=O)/C(=C/c2cc(OC)c(OC)c(OC)c2)C1 [Compound 4k, (3E,5E)-1-butyl-3,5-bis(3,4,5-trimethoxybenzylidene) piperidin-4-one] |  |
| 120 | CCCCCN1C/C(=C\c2ccc([N+](=O)[O-])cc2)C(=O)/C(=C/c2ccc([N+](=O)[O-])cc2)C1 [Compound 4p, (3E,5E)-3,5-bis(4-nitrobenzylidene)-1-pentylpiperidin-4-one] |  |
| 1.23 | CCCN1C/C(=C\c2cc(OC)c(OC)c(OC)c2)C(=O)/C(=C/c2cc(OC)c(OC)c(OC)c2)C1 [Compound 4j, (3E,5E)-1-propyl-3,5-bis(3,4,5-trimethoxybenzylidene) piperidin-4-one] | in vivo bioavailability ([2]; mice): better in vivo bioavailability compared with curcumin; plasma concentration [2, 4]: 35 µM; time until first detected in plasma [2, 4]: 10 min |
| 131 | CCCCN1C/C(=C\c2ccc([N+](=O)[O-])cc2)C(=O)/C(=C/c2ccc([N+](=O)[O-])cc2)C1 [Compound 4o, (3E,5E)-1-butyl-3,5-bis(4-nitrobenzylidene)piperidin-4-one] |  |
| 95.1 | CCN1C/C(=C\c2ccc([N+](=O)[O-])cc2)C(=O)/C(=C/c2ccc([N+](=O)[O-])cc2)C1 [Compound 4m, (3E,5E)-1-ethyl-3,5-bis(4-nitrobenzylidene)piperidin-4-one] |  |
| 6.65 | CCCCCN1C/C(=C\c2cc(OC)c(OC)c(OC)c2)C(=O)/C(=C/c2cc(OC)c(OC)c(OC)c2)C1 [Compound 4l, (3E,5E)-1-pentyl-3,5-bis(3,4,5-trimethoxybenzylidene) piperidin-4-one] | NO donor activity (percentage of NO2) (NO donor activity): highest donor activity |
